Compounds with a hit are over-represented: about 2.2% of the library has one in this group of screens.
PERK inh = human PERK inhibition, primary cell-based screen. AID 1416. Q9NZJ5. hit rate 0.17% among 220,000. CHO PERK-DD fusion, SEAP luminescence translation reporter. inhibition, % at 5.6 µM;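 active = inhibition above the mean inhibition of all tested compounds plus 3 SD, set separately per screening campaign, cut at about 2.9% in these data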;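 also: PERK kinase domain activated by AP20187 dimerizer at 100 nM; 0% = DMSO with dimerizer and 100% = rapamycin at 8.4 µM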
Hck Nef HTS = human Hck-Nef kinase inhibition | P08631 | Recombinant Hck-YEEI plus Nef, Z-Lyte FRET kinase assay | inhibition, % at 20 µM | hit rate 0.68% among 220,000 | AID 463187;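 active = Hck-Nef kinase inhibition above about 50%, limit read from the data; inactive = inhibition below that limit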;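 also: 0% = DMSO with Hck plus Nef and 100% = Hck alone without Nef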
RanGTP-Impb inh = disruptors of Ran-importin-beta complex formation – biochemical, FRET, CFP-Ran, YFP-importin-beta, homogeneous, primary screen | cell-free CFP-Ran/YFP-importin-beta FRET ratio | inhibition, % (concentration not given with the values) | hit rate 1.1% among 300,000 | AID 2216;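 active = more than half of the replicate wells show a fall in the fluorescence ratio signal beyond about 16%, limit read from the data, passing the limit was not always enough; inconclusive = exactly half of the replicate wells pass the set limit; inactive = fewer than half of replicates pass the limit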;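 also: 0% = DMSO wells and 100% = Ran loaded with GDP instead of GTP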
Runt-SMMHC FRET = inhibitors of human RUNX1 Runt domain binding to CBFb-SMMHC; Q01196+Q13951; hit rate 0.74% among 220,000; inhibition, % at 20 µM; Cerulean-Runt/Venus-CBFb-SMMHC FRET ratio 530/480, 1 h;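 active = mean inhibition across duplicate retests at 20 µM reaching about 50%, limit read from the data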;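 also: 0% = DMSO wells and 100% = wells with excess untagged CBFb-SMMHC; inhibitors lower the FRET ratio by blocking Runt binding to CBFb-SMMHC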
eIF4E-4G inh = eIF4E/eIF4G interaction inhibition in translation initiation | AID 782 | TR-FRET eIF4E-eIF4GI(517-606) binding, 2 h | P63073+Q04637 | hit rate 0.37% among 220,000 | inhibition, % at 21.7 µM;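 active = inhibition above about 30%, limit read from the data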;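 also: 0% = full FRET control wells and 100% = background wells lacking eIF4GI fragment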
Target sequence (P63073 whole entry, looked up, the tested form may be a part): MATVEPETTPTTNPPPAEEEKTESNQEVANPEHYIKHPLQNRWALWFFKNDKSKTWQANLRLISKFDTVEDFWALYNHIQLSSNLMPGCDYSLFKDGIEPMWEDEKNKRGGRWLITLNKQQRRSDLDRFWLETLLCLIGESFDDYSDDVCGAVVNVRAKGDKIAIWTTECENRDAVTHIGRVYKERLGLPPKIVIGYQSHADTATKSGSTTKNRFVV
Target sequence (Q04637 whole entry, looked up, the tested form may be a part): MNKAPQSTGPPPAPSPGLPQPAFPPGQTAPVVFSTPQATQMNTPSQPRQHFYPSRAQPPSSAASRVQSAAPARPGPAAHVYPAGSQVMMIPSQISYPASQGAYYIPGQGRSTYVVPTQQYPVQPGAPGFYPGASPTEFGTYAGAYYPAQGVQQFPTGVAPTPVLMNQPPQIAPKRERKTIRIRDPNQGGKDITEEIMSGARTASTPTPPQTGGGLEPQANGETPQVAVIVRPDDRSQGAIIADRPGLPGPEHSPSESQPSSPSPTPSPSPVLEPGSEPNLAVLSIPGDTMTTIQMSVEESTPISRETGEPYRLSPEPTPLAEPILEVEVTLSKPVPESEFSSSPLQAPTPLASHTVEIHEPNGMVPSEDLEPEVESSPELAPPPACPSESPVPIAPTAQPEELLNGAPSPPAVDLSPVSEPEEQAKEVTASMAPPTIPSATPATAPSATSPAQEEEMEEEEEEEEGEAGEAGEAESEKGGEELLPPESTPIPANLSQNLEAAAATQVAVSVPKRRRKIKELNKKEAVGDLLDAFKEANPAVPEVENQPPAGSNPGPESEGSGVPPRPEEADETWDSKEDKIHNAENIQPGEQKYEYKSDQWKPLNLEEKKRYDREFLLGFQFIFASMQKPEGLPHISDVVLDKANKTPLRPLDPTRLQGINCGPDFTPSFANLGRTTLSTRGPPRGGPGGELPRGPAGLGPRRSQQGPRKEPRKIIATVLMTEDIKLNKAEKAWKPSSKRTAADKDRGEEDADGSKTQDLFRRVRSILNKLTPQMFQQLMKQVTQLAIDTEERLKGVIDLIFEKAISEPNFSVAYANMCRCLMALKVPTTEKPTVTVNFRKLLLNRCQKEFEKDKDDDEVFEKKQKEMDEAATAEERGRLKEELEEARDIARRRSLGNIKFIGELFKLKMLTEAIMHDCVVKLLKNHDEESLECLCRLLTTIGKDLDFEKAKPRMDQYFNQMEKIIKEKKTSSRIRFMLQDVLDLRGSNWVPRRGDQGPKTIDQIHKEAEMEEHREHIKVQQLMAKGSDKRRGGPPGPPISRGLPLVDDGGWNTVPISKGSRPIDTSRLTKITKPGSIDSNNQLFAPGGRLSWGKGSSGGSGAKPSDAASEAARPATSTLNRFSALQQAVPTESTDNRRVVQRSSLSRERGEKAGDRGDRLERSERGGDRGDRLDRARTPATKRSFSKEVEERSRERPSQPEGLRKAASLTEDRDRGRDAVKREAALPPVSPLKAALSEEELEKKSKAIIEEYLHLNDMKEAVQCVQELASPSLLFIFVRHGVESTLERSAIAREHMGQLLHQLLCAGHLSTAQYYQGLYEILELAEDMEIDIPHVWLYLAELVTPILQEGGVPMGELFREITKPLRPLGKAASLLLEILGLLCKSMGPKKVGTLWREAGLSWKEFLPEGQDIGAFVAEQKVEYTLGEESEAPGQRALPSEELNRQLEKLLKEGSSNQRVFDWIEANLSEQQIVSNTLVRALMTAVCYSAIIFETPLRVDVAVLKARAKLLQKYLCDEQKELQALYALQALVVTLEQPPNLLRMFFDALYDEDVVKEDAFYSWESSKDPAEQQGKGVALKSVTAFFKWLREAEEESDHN
Runt-CBFb FRET = inhibitors of human RUNX1 Runt domain binding to CBFb | Q01196+Q13951 | Cerulean-Runt/Venus-CBFb FRET ratio 530/480, 1 h | inhibition, % at 20 µM | hit rate 0.46% among 220,000 | AID 1496;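 active = inhibition over about 50% at 20 µM in the single-dose screen, limit read from the data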;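 also: 0% = DMSO wells and 100% = excess unlabeled CBFb competitor control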
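Buffer or medium: Tris pH 7.5 buffer with BSA. Assay system: Cerulean-labeled Runt domain protein. Amount: each fluorescent fusion protein 100 nM. Read-out basis: loss of energy transfer signal. Incubation: 1 h compound exposure, room temperature. Probe or stimulus: Venus-CBFb binding partner, 100 nM. Detection: FRET, excitation 422 nm, emission at 530 and 480 nm.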
Active calls of the source: *; u = inconclusive; x = no result given; [ ] = dose if it differs, or a comment.

SMILES	PERK inh	Hck Nef HTS	RanGTP-Impb inh	Runt-SMMHC FRET	eIF4E-4G inh	Runt-CBFb FRET
COc1ccccc1C(=O)Nc1nc2ccccc2s1	x	x	3	x	x	x
COC(=O)c1c(NC(=O)CCS(=O)(=O)c2ccccc2)sc2c1CCN(C)C2	x	x	79*	x	x	x
CC(C)(C)c1ccc(CCC2OCC(C[N+]3(C)CCOCC3)O2)cc1 (stereo not drawn)	1	13	3	5	91*	-12
COc1ccccc1NC(=S)NC1CC2CCC1C2 (stereo not drawn)	1	26	-1	-1	-8	-1
COc1ccccc1OCC(=O)n1cc(C(=O)c2cc(Cl)cc(Cl)c2O)cn1	0	-3	-5	-25	-8	-10
CCCCn1c(N)c(N(CCOC)C(=O)c2cc(S(=O)(=O)N3CCCCC3)ccc2Cl)c(=O)[nH]c1=O	x	x	-3	x	x	x
Cc1cccn2c(=O)c3cc(C(=O)NCCc4ccccc4)c(=N)n(CC4CCCO4)c3nc12 (stereo not drawn)	x	x	181*	x	x	x
COC(=O)c1cc(=O)n(Cc2ccc3c(c2)OCO3)c(=Nc2ccc(F)c(Cl)c2)s1	2.9*	3	u	0	9	2
COCCN(C(=O)CN1CCc2ccccc2C1)c1c(N)n(Cc2ccccc2)c(=O)[nH]c1=O	0	0	7	74*	4	27
Cc1cccc2c(N)c3c(nc12)CCCC3 (tested in a mixture with another compound)	0	21	x	-4	16	2
C/C(=N\NC(=O)C1COc2ccccc2O1)c1ccc(Cl)s1 (stereo not drawn)	1	22	-1	3	0	-2
CN(C)CCCSc1nc(-c2ccccc2)nc2c1CCC2	-2	0	1	-1	2	1
COc1ccc(-c2cc(=O)n(-c3nc4ccccc4[nH]3)[nH]2)cc1	1	-3	56*	-7	-2	6
CCCCCCc1cc2cc(S(=O)(=O)c3ccc(Cl)cc3)c(=O)oc2cc1O	2	110*	166*	81*	-2	6
COc1cccc(C(=O)NNc2c3ccccc3nc3ccccc23)c1	x	x	16*	x	x	x
O=C(c1cc2c(=O)n3ccccc3nc2s1)N1CCc2ccccc2C1	0	36	-1	81*	1	19
CC(C(=O)NCc1ccccc1)N(Cc1ccccc1Cl)C(=O)c1snc(C(N)=O)c1N (stereo not drawn)	x	x	1	x	x	x
Cc1cccn2c(=O)c3cc(C(=O)NCc4cccnc4)c(=N)n(CC4CCCO4)c3nc12 (stereo not drawn)	x	x	180*	x	x	x
CC1CCN(C(=S)NC2CCCCC2)CC1	0	2	0	3	-7	-1
COc1ccc(NS(=O)(=O)c2cc(NC(=O)/C=C/c3cccs3)ccc2N2CCOCC2)cc1	0	5	-2	-1	8	-2
CCC1CCCCN1CCCNC(=O)C1CCN(c2ncnc3c2nc2n3CCCCC2)CC1 (stereo not drawn)	x	x	-11	x	x	x
N#Cc1c(NC(=O)c2ccc(Br)o2)n(-c2ccccc2)c2nc3ccccc3nc12	2	35	162*	81*	-3	38
CCN1CCN(c2nc3ccccc3nc2C(C#N)C(=O)OC2CCCCC2)CC1 (stereo not drawn)	-2	0	x	38	5	18
COc1ccc(-c2c(C#N)c(N)nc3c2CCCC3)cc1OC	0	10	-2	x	x	x
CC(C)CN(C(=O)CN(C)C(=O)Cc1ccc(Cl)cc1)c1c(N)n(CC(C)C)c(=O)[nH]c1=O	x	x	3	x	x	x
O=C(Cc1ccc(-n2cccc2)cc1)NC1CCCCCC1	0	-3	1	0	3	-5

Source: PubChem (several laboratories)
